Source: the RNAGym collection of RNA variant scans (doi:10.1126/science.aae0568)
This sample holds only a part of the variants without activity.

B1: tRNA (parent)
chain: GUUCCGUUGGCGUAAUGGUAACGCGUCUCCCUCCUAAGGAGAAGACUGCGGGUUCGAGUCCCGUACGGAACG

Variants of: B1
Experiment: yeast fitness relative to wild type (ratio to wild type); higher = fitter; tRNA-Arg(CCU), competitive growth, 37 C, YPD
Summary of the method: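 Amplicons of the tRNA-Arg(CCU) gene were sequenced, 100-nucleotide paired-end, from the start population and from each end population of a pooled yeast competition. The competition, in six parallel replicates, lasted 24 hours in YPD at 37°C. Fitness relative to wild type was calculated from changes in genotype frequencies. Genotypes had to have ≥ 100 starting reads, and estimates < 0.5 were set to 0.5.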

Variant	yeast fitness
GUUCCGUUGGCGUAAUGGUUACGCGUGUACCUCCUAAGGAGAAGACUGCGGGUUCGAGUCCCGUACGGAACG [A20U C27G C29A]	≤ 0.5
GUUCCGUUGGCGUAAUGGUUACGCGUCUCCCUCCUAAGGAGAAGACUGCGGGUUCGUGUCCCGUACGGAACG [A20U A57U]	0.762
GUUCCGUUGGCGUAAUGGUUACGUGUCUCCCUCCUAAGGAGCAGACUGCGGGUUCGAGUCCGGUACGGAACG [A20U C24U A42C C62G]	0.735
GUUCCGUUGGCGUAAUGGUUACGCGUCUCCUUCCUAAGGAGAAGACUGCGGGUUCGUGUCCCGUACGGAACG [A20U C31U A57U]	0.567
GUUCCGUUGGCGUAAUGGUUACGCGUCUCCCUCCUAAGGAGAAGACUGCGGGUUCGAGUCCCGUACGGACCG [A20U A70C]	0.977
GUUCCGUUGGCGUAAUGGUUACGCGUCUCCCUCCUAAGGAGAAGGCUGCAGAUUCGAGUCCCGUACGGAACG [A20U A45G G50A G52A]	0.602
GUUCCGUUGGCGUAAUGGUUACGCGUCUUCCUCCUAAGGAGAAGACUGCGGGUUCGGGUCCCGUGCGGAACG [A20U C29U A57G A65G]	≤ 0.5
GUUCCGUUGGCGUAAUGGUUACGCGUCUCCCUCCUAAGGAGAAGAUUGCGGGUUCGAGUCCCGUACGGGACG [A20U C46U A69G]	0.893
GUUCCGUUGGCGUAAUGGUUACGCGUGUCCCUCCUAAGGAGAAGAGUGUGGGUUCGAGUCCCGUACGGAACG [A20U C27G C46G C49U]	≤ 0.5
GUUCCGUUGGCGUAAUGGUUACGCGUCUCCCUUCUAAGGAGAGGACUGCGGGUUCGAGUCCCGCACGGAACG [A20U C33U A43G U64C]	≤ 0.5
GUUCCGUUGGCGUAAUGGUUACGCGUCUCCCUCAUAAGGAGAAGACUGCGGGUUCGAGUCCCGUACGGAACG [A20U C34A]	0.7
GUUCCGUUGGCGUAAUGGUUACGCGUCUCCCUCGUAAGGAGAAGACUGCGGGUUCGAGUCCCGUACGGAACG [A20U C34G]	0.68
GUUCCGUUGGCGUAAUGGUUACGCGUCUCCCUCUUAAGGAGAAGACUGCGGGUUCGAGUCCCGUACGGAACG [A20U C34U]	0.652
GUUCCGUUGGCGUAAUGGUUACGGGUCUCCAUCCUAAGGAGAAGACUGCGGGUUCGACUCCCGUACGGAACG [A20U C24G C31A G58C]	0.504
GUUCCGUUGGCGUAAUGGUUACGCGUCUCGCUCCUAAGGAGAAGACUGCGGGUUCGAGUCCCGUACGGUACG [A20U C30G A69U]	0.59
GUUCCGUUGGCGUAAUGGUUACGCGUCUCCCUCCUAAGGAGAAGAUUGCGGGUUCGAGUCCCGUACGGAACG [A20U C46U]	0.995
GUUCCGUUGGCGUAAUGGUUACGCGUCUCGCUCCUAAGGAGAAGACUGCGGGUUCGAGUCCCGUACGGAACG [A20U C30G]	0.61
GUUCCGUUGGCGUAAUGGUUACGCGUCUCCCUCAUAAGGAGAAGACUGCGGGUUCGAGUCCUGUACGGAACG [A20U C34A C62U]	0.542
GUUCCGUUGGCGUAAUGGUUAGGCGUCUCCCUCCUAAGGAGAAGACUGCGGGUUCGAGUACCGUACGGAACG [A20U C22G C60A]	≤ 0.5

Variant	yeast fitness
GUUCCGUUGGCGUAAUGGUUACGCGUCUCCCUCCUAAGGAGAAGAUUGCGGGUUGGAGUCCCGUACGGAACG [A20U C46U C55G]	0.539
GUUCCGUUGGCGUAAUGGUUACGCGUCUCCGUCCUAAGGAGAAGACUGCGGGUUCGAGUCCCGUACGGAACG [A20U C31G]	0.865
GUUCCGUUGGCGUAAUGGUUACGCGUCUCCAUCCUAAGGAAAAGACUGCGGGUUCGAGUCCCGUACGGAACG [A20U C31A G41A]	≤ 0.5
GUUCCGUUGGCGUAAUGGUUACGCGUCUCCCUCCUAAGGAGAAGCCUGCGGCUUCGAGUCCCGUACGGAACG [A20U A45C G52C]	0.568
GUUCCGUUGGCGUAAUGGUUACGCGUCUCCUUCCUAAGGAGAAGACUGCGGGUUCGAGUCCUGUACGGAACG [A20U C31U C62U]	0.826
GUUCCGUUGGCGUAAUGGUUACGCGUCUCCCUCCUAAGGAGAUGACUGCGGGUUAGAGUCCCGAACGGAACG [A20U A43U C55A U64A]	≤ 0.5
GUUCCGUUGGCGUAAUGGUUACGCGUCUCGCUACUAAGGAGAAGACUGCAGAUUCGAGUUGCGUACAGAACG [A20U C30G C33A G50A G52A C60U C61G G67A]	≤ 0.5
GUUCCGUUGGCGUAAUGGUUACGCGUCUCCCUCAUAAGGAGAAGACUGCGGGUUCGACUCCAGUACGGCACG [A20U C34A G58C C62A A69C]	≤ 0.5
GUUCCGUUGGCGUAAUGGUUACGCGUCUCCCUCGUAACGAGAAGACUGCGGGUUCGAGUCCCGUACGGAACG [A20U C34G G38C]	≤ 0.5
GUUCCGUUGGCGUAAUGGUUACGCGUCUCCCUCUUAAGGAGAAGAUUGCGAGUUCGAGUCCCGUAUGGAACG [A20U C34U C46U G51A C66U]	≤ 0.5
GUUCCGUUGGCGUAAUGGUUACGCGUCUCCCUCCUAAGGAGAAGACUGCGGGUUCGAGUCCCGUCCGGAACG [A20U A65C]	0.823
GUUCCGUUGGCGUAAUGGUUACGCGUCUCCCUACUAAGGAGAAAACUGCGGGUUCGAGUCCUGUACGGAACG [A20U C33A G44A C62U]	≤ 0.5
GUUCCGUUGGCGUAAUGGUUACGCGUUUCCCUCCUAAGGAGAAGACUGCGGGUUCGAGUCGCGUACGGAACG [A20U C27U C61G]	0.647
GUUCCGUUGGCGUAAUGGUUAGGCGUCUCCCUCCUAAGGGGAAGACUGCGGGUUCGAGUCCCGUACGGAUCG [A20U C22G A40G A70U]	≤ 0.5
GUUCCGUUGGCGUAAUGGUUACGCGUCUCCCUCUUAAGGAAAAGACUGCGGGUUCGAGUCCCGUACGGAACG [A20U C34U G41A]	≤ 0.5
GUUCCGUUGGCGUAAUGGUUACGAGUCUCCCUCCUAAGGAGAAGACUGCGGGUUCGCGUCCCGUACGGAACG [A20U C24A A57C]	≤ 0.5
GUUCCGUUGGCGUAAUGGUUACGCGUCUCCUUCCUAAGGAGAAGACUGCGGGUUCAAGUCUCGUACGGAACG [A20U C31U G56A C61U]	≤ 0.5
GUUCCGUUGGCGUAAUGGUUACGCGUCUCACUCCUAAGGAGAAGACUGCGGAUUCGAGUCCCGUUCGGAACG [A20U C30A G52A A65U]	≤ 0.5
GUUCCGUUGGCGUAAUGGUUACGCGUCUCCCUCAUAAAGAGAAGACUGCGGGUUCGAGACCCGUACGGAACG [A20U C34A G38A U59A]	≤ 0.5
